Results on five compounds are retold here after ChEMBL document CHEMBL1153736, “Application of ring-closing metathesis macrocyclization to the development of Tsg101-binding antagonists” (Bioorg Med Chem Lett, 2010).

pKd: −log10 of the molar value. Numbered stars: 1 amine (or outer) side, 2 acyl side, 3 side chain; on linkers, the order of the positions; unused ones are H or OH. Bridge positions count the residues as written; N and C are the ends. Square brackets hold non-standard residues; d marks the D form. Peptide text beside a SMILES is read from it. * marks the point of attachment. Fluorescein(5-NHCS) = O=C1OC2(c3ccc(O)cc3Oc3cc(O)ccc32)c2cc(NC(=S)*)ccc21; X3 = O=C(CN(CCCCCCC=[*:3])[*:1])[*:2]; X5 = O=C(CN(CCCCCC=[*:3])[*:1])[*:2]; X4 = O=C(CN(CCCCC=[*:3])[*:1])[*:2]; X2 = O=C(CN(CC=[*:3])[*:1])[*:2]; NAllylGly = C=CCNCC(=O)O; Ava = NCCCCC(=O)O

In one series the target is T1, Tumor susceptibility gene 101 protein (Homo sapiens, UniProt Q99816).
T1 sequence (Q99816 whole entry): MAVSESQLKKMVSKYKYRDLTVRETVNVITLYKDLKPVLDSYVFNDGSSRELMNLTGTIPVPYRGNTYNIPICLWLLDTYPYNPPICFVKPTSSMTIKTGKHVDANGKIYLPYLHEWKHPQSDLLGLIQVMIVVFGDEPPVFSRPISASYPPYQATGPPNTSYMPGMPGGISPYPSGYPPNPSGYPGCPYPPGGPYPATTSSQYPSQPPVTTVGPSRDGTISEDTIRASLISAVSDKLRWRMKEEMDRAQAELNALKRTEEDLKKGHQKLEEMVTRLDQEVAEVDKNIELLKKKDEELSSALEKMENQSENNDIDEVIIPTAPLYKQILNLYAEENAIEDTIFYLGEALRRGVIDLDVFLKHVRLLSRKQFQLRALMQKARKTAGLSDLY
Nature of the series: Binding affinity to ubiquitin E2 variant domain of human Tsg101 by fluorescent anisotropy.
Conditions: not given
A word on the pKd: it is the Kd on a negative log10 scale, so that one unit is a factor of ten. Read a high pKd as a low Kd. The compound `C=CCN(CC(=O)N1CCC[C@H]1C(=O)N[C@H](C(=O)N[C@@H](C)C(=O)N1CCC[C@H]1C(=O)N1CCC[C@H]1C(=O)N(CC=C)CC(=O)N[C@@H](CCC(=O)O)C(N)=O)[C@@H](C)O)C(=O)[C@@H]1CCCN1C(=O)CCCCNC(=S)Nc1ccc2c(c1)C1(OC2=O)c2ccc(O)cc2Oc2cc(O)ccc21` ({Fluorescein(5-NHCS)-Ava}-P[NAllylGly]PTAPP[NAllylGly]E-NH2) gave a pKd of 3.23.
As for `C[C@@H]1NC(=O)[C@H]([C@@H](C)O)NC(=O)[C@@H]2CCCN2C(=O)CN(C(=O)[C@@H]2CCCN2C(=O)CCCCNC(=S)Nc2ccc3c(c2)C2(OC3=O)c3ccc(O)cc3Oc3cc(O)ccc32)CCCC/C=C/CN(CC(=O)N[C@@H](CCC(=O)O)C(N)=O)C(=O)[C@@H]2CCCN2C(=O)[C@@H]2CCCN2C1=O` ({Fluorescein(5-NHCS)-Ava}-P[X4]PTAPP[X2]E-NH2; staple (E) 2-8), the pKd was less than 3.30.
In the case of `C[C@@H]1NC(=O)[C@H]([C@@H](C)O)NC(=O)[C@@H]2CCCN2C(=O)CN(C(=O)[C@@H]2CCCN2C(=O)CCCCNC(=S)Nc2ccc3c(c2)C2(OC3=O)c3ccc(O)cc3Oc3cc(O)ccc32)CCCCC/C=C\CN(CC(=O)N[C@@H](CCC(=O)O)C(N)=O)C(=O)[C@@H]2CCCN2C(=O)[C@@H]2CCCN2C1=O` ({Fluorescein(5-NHCS)-Ava}-P[X5]PTAPP[X2]E-NH2; staple (Z) 2-8), the pKd is less than 3.30.
`C[C@@H]1NC(=O)[C@H]([C@@H](C)O)NC(=O)[C@@H]2CCCN2C(=O)[C@H](CCC(=O)O)NC(=O)CN(C(=O)CCCCNC(=S)Nc2ccc3c(c2)C2(OC3=O)c3ccc(O)cc3Oc3cc(O)ccc32)C/C=C\CCCCCCN(CC(=O)N[C@@H](CCC(=O)O)C(N)=O)C(=O)[C@@H]2CCCN2C(=O)[C@@H]2CCCN2C1=O` ({Fluorescein(5-NHCS)-Ava}-[X2]EPTAPP[X3]E-NH2; staple (Z) 1-8) showed a pKd of less than 3.30.
Same read-out and setting: with `C[C@@H]1NC(=O)[C@H]([C@@H](C)O)NC(=O)[C@@H]2CCCN2C(=O)[C@H](CCC(=O)O)NC(=O)CN(C(=O)CCCCNC(=S)Nc2ccc3c(c2)C2(OC3=O)c3ccc(O)cc3Oc3cc(O)ccc32)CCCCC/C=C/CN(CC(=O)N[C@@H](CCC(=O)O)C(N)=O)C(=O)[C@@H]2CCCN2C(=O)[C@@H]2CCCN2C1=O` ({Fluorescein(5-NHCS)-Ava}-[X5]EPTAPP[X2]E-NH2; staple (E) 1-8) the figure was less than 3.30.

In another series the test system is HeLa. Nature of the series: Cellular uptake in human HeLa cells assessed as fluorescence intensity by FACS analysis relative to control. Type of series: ADME, cell-based. As to conditions: in the assay text read “fluorescence microscopy” for “FACS analysis”. In outline: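 Uptake of FITC-tagged peptide-peptoid hybrids was measured by fluorescence microscopy. The value is the average fluorescence intensity of treated cells, quantified from at least 20 cells taken from 4–6 fields, each field holding about 5 cells.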
On the technique in general: A flow cytometer gives signals particle by particle.
In the case of `C=CCN(CC(=O)N1CCC[C@H]1C(=O)N[C@H](C(=O)N[C@@H](C)C(=O)N1CCC[C@H]1C(=O)N1CCC[C@H]1C(=O)N(CC=C)CC(=O)N[C@@H](CCC(=O)O)C(N)=O)[C@@H](C)O)C(=O)[C@@H]1CCCN1C(=O)CCCCNC(=S)Nc1ccc2c(c1)C1(OC2=O)c2ccc(O)cc2Oc2cc(O)ccc21` ({Fluorescein(5-NHCS)-Ava}-P[NAllylGly]PTAPP[NAllylGly]E-NH2), the Drug uptake is given as 74%.
